# Data reported in ChEMBL document CHEMBL5620435, “Elucidating the Mechanism of Metabolism of Cannabichromene by Human Cytochrome P450s” (J Nat Prod, 2024).
# The source made the active and inactive calls. The calls are words filed in the database; no cut-off is given here.
# Experiments:
# [1] = tested on: BV-2; assay: Cytotoxicity against mouse BV-2 cells assessed as reduction in cell viability at 0.1 to 5 uM incubated for 24 hrs by MTT assay; type: toxicity, cell-based; settings: bv-2, 24 h, dose 0.1-5 µM
# Summary of the method: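 BV-2 cells were seeded at about 10 000/well and grown for 24 h. They were preincubated 4 h with cannabinoids at 0.1, 1.0, 2.5 or 5.0 μM (0.1% ethanol), then held 24 h with or without LPS (25 ng/mL). MTT reagent was added for 4 h at 37 °C, the formazan was dissolved, and absorbance was read at 570 nm.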
# [2] = tested on: BV-2; assay: Antiinflammatory activity in LPS-induced mouse BV-2 cells assessed as reduction in IL-6 production preincubated for 4 hrs followed by LPS stimulation for 24 hrs by ELISA; type: functional, cell-based; settings: dose 0.1-5 µM, time 28.0 hrs
# Summary of the method: (§1)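 BV-2 microglia in high-glucose DMEM with 5% heat-inactivated FBS, 37 °C, 5% CO2. Cells (50 000/well) were pretreated with cannabinoids at 0.1, 1.0, 2.5 or 5.0 μM (ethanol 0.1% final) for 4 h, then stimulated with LPS (25 ng/mL) for 24 h. Medium was collected. NO was read by Griess assay at 540 nm against a sodium nitrite calibration curve. IL-6, TNFα and Arg1 were measured by ELISA.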
# [3] = tested on: BV-2; assay: Antiinflammatory activity in LPS-induced mouse BV-2 cells assessed as reduction in TNF-alpha production preincubated for 4 hrs followed by LPS stimulation for 24 hrs by ELISA; type: functional, cell-based; settings: dose 0.1-5 µM, time 28.0 hrs; summary of the method: as §1
# [4] = tested on: BV-2; assay: Antiinflammatory activity in LPS-induced mouse BV-2 cells assessed as increase in Arg-1 production preincubated for 4 hrs followed by LPS stimulation for 24 hrs by ELISA; type: functional, cell-based; settings: dose 0.1-5 µM, time 28.0 hrs; summary of the method: as §1
# [5] = tested on: BV-2; assay: Antiinflammatory activity in LPS-induced mouse BV-2 cells assessed as reduction in IL-6 production at 0.1 to 5 uM preincubated for 4 hrs followed by LPS stimulation for 24 hrs by ELISA; type: functional, cell-based; settings: dose 0.1-5 µM, time 28.0 hrs; summary of the method: as §1
# [6] = tested on: BV-2; assay: Antiinflammatory activity in LPS-induced mouse BV-2 cells assessed as reduction in TNF-alpha production at 0.1 to 5 uM preincubated for 4 hrs followed by LPS stimulation for 24 hrs by ELISA; type: functional, cell-based; settings: dose 0.1-5 µM, time 28.0 hrs; summary of the method: as §1
# [7] = tested on: BV-2; assay: Antiinflammatory activity in LPS-induced mouse BV-2 cells assessed as reduction in NO production at 0.1 to 5 uM preincubated for 4 hrs followed by LPS stimulation for 24 hrs by Griess reagent based assay; type: functional, cell-based; settings: dose 0.1-5 µM, time 28.0 hrs; summary of the method: as §1
# [8] = tested on: BV-2; assay: Antiinflammatory activity in LPS-induced mouse BV-2 cells assessed as reduction in NO production preincubated for 4 hrs followed by LPS stimulation for 24 hrs by Griess reagent based assay; type: functional, cell-based; settings: dose 0.1-5 µM, time 28.0 hrs; summary of the method: as §1
# [9] = biological target: Cytochrome P450 2D6 (Homo sapiens, UniProt P10635); assay: Binding affinity to CYP2D6 (unknown origin) assessed as fold increase in apparent dissociation constant by spectroscopic titration analysis in presence of cytochrome P450 reductase; type: ADME
# Sequence of Cytochrome P450 2D6 (P10635 whole entry): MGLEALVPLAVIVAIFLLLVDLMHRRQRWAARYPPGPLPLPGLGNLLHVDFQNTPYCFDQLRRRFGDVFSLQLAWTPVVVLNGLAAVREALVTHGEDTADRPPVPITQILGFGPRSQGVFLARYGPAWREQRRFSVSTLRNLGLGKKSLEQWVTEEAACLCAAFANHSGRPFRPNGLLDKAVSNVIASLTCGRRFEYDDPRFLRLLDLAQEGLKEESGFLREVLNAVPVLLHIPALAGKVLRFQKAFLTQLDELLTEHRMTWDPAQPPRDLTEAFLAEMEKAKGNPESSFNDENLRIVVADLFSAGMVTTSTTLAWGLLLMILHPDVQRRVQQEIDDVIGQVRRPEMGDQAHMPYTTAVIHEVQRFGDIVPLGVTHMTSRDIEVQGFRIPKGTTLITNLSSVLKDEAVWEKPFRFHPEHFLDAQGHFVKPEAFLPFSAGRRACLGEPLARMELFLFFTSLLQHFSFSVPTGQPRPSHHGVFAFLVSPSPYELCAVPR
# Summary of the method: (§2)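 His-tagged CYPs were expressed in E. coli and Ni-NTA purified. Buffer-exchanged CYP was in 0.1 M phosphate pH 7.4. CPR was added and the pair was preincubated 5 min; final protein was 5–6 μM each. CBC (ethanol stock, ≤1% final) was titrated 0–100 μM with 5 min at 37 °C per step. The Soret shift from ~417 to ~390 nm was recorded as a difference spectrum. Kd(app) came from a one-site binding fit and was compared with CYP alone (4–5 μM protein).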
# [10] = Stability in C57BL/6J mouse plasma assessed as compound consumption by measuring reduction in parent compound level at 20 mg/kg, ip measured after 0.5 to 2 hrs by LC-MS/MS analysis; type: ADME, organism-based; settings: in vivo, time 0.5-2 hrs
# Summary of the method: (§3)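 Female C57BL/6J mice, 8–10 weeks old, received CBC at 20 mg/kg in PBS with 6% Tween-80, IV via the tail vein or IP (n = 3 per route). Blood was taken terminally by cardiac puncture into heparin at 0.5 and 2 h. Plasma (200 μL) was extracted with hexane/ethyl acetate (80:20). CBC and metabolites were quantified by targeted LC-MS/MS (C6-phenyl column, positive ESI) as means ±SE.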
# [11] = Drug metabolism assessed as benzylic hydroxylation mediated 7-(1-hydroxypentyl)-2-methyl-2-(4-methylpent-3-en-1-yl)-2H-chromen-5-ol metabolite formation; type: ADME; settings: 40 min, dose 5-80 µM
# Summary of the method: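 Pooled human liver microsomes (mixed-gender, 50 donors) gave 0.4 μM CYP final in 0.1 M phosphate pH 7.4. CBC 40 μM final was preincubated 10 min. NADPH 1 mM final was added and the reaction ran 30 min at 37 °C. It was quenched and extracted three times with hexane/ethyl acetate (80:20), dried, resuspended in 95% ethanol and analysed by LC-MS (C18, positive ESI).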
# [12] = Drug metabolism in C57BL/6J mouse plasma assessed as (E)-2-(5-hydroxy-4-methylpent-3-en-1-yl)-2-methyl-7-pentyl-2H-chromen-5-ol metabolite formation at 20 mg/kg, iv administered via tail vein measured after 2 hrs by LC/MS/MS analysis; type: ADME, organism-based; settings: in vivo; summary of the method: as §3
# [13] = Drug metabolism in C57BL/6J mouse plasma assessed as 2-(2-(3,3-dimethyloxiran-2-yl)ethyl)-2-methyl-7-pentyl-2H-chromen-5-ol metabolite formation at 20 mg/kg, iv administered via tail vein measured after 0.5 to 2 hrs by LC/MS/MS analysis; type: ADME, organism-based; settings: in vivo, time 0.5-2 hrs; summary of the method: as §3
# [14] = Drug metabolism in C57BL/6J mouse plasma assessed as 5-(5-hydroxy-2-methyl-7-pentyl-2H-chromen-2-yl)-2-methylpentane-2,3-diol metabolite formation at 20 mg/kg, ip measured after 0.5 to 2 hrs by LC/MS/MS analysis; type: ADME, organism-based; settings: in vivo, time 0.5-2 hrs; summary of the method: as §3
# [15] = biological target: T1, Cytochrome P450 2J2 (Homo sapiens, UniProt P51589); assay: Drug metabolism assessed as ratio of CYP2J2 (unknown origin) mediated (E)-2-(5-hydroxy-4-methylpent-3-en-1-yl)-2-methyl-7-pentyl-2H-chromen-5-ol formation to 2-(2-(3,3-dimethyloxiran-2-yl)ethyl)-2-methyl-7-pentyl-2H-chromen-5-ol formation; type: ADME
# T1 sequence (P51589 whole entry): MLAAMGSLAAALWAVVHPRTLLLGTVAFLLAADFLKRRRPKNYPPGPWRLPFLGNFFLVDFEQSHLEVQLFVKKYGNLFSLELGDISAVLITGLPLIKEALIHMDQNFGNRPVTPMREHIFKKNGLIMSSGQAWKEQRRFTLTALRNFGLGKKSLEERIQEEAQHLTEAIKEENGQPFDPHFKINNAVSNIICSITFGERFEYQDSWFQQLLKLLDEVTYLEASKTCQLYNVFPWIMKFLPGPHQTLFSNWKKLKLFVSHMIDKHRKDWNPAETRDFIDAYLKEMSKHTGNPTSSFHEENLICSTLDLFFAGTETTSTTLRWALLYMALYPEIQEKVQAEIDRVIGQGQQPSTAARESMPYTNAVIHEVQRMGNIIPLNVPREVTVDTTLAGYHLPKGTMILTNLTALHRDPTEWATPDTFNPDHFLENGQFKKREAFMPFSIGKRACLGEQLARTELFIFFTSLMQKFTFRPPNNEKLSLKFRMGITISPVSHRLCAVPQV
# Summary of the method: (§4)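 Recombinant CYP (0.5 μM final) was reconstituted in POPC:POPS (8:2) with CPR (0.6 μM) in 0.1 M potassium phosphate pH 7.4. CBC (5–80 μM) was preincubated 10 min at 37 °C and the reaction started with NADPH. Products were extracted three times with hexane/ethyl acetate (80:20), dried, resuspended in ethanol and analysed by LC-MS/MS.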
# [16] = Drug metabolism in C57BL/6J mouse plasma assessed as (E)-2-(5-hydroxy-4-methylpent-3-en-1-yl)-2-methyl-7-pentyl-2H-chromen-5-ol metabolite formation at 20 mg/kg, ip measured after 2 hrs by LC/MS/MS analysis; type: ADME, organism-based; settings: in vivo; summary of the method: as §3
# [17] = biological target: Cannabinoid receptor 1 (Homo sapiens, UniProt P21554); assay: Displacement of d [3H]CP-55,940 from CBR1 (unknown origin) expressed in Sf9 cell membrane assessed as inhibition constant by Topcount scintillation counting analysis; type: cell membranes
# Sequence of Cannabinoid receptor 1 (P21554 whole entry): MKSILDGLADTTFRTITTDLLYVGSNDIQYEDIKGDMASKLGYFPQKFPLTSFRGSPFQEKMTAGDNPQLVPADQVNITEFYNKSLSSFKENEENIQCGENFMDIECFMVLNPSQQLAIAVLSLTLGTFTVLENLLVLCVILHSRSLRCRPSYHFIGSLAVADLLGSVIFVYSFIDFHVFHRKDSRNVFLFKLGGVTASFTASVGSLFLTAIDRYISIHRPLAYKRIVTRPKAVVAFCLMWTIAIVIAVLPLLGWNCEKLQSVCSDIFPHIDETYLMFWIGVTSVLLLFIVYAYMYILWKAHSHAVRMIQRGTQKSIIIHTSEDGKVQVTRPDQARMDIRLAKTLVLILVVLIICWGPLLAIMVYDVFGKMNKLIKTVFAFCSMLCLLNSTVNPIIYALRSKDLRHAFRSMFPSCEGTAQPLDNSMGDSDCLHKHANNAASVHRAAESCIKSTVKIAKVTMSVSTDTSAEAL
# [18] = biological target: Cytochrome P450 3A4 (Homo sapiens, UniProt P08684); assay: Binding affinity to CYP3A4 (unknown origin) assessed as fold increase in apparent dissociation constant by spectroscopic titration analysis in presence of cytochrome P450 reductase; type: ADME; summary of the method: as §2
# Sequence of Cytochrome P450 3A4 (P08684 whole entry): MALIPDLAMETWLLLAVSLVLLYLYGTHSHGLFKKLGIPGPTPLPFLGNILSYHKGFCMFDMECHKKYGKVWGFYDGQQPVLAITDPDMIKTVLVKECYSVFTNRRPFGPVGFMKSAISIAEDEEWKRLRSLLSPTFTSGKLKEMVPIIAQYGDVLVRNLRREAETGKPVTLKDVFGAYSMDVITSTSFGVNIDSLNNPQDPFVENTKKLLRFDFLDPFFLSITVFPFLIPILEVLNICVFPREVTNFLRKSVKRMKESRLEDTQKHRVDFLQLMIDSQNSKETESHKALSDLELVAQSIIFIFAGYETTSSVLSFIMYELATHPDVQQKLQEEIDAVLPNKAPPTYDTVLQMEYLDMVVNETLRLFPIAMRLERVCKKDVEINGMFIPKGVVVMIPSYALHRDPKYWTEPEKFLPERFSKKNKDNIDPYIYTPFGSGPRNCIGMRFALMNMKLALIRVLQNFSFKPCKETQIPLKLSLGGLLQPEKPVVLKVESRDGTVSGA
# [19] = biological target: T2, Cytochrome P450 2C8 (Homo sapiens, UniProt P10632); assay: Binding affinity to CYP2C8 (unknown origin) assessed as fold increase in apparent dissociation constant by spectroscopic titration analysis in presence of cytochrome P450 reductase; type: ADME; summary of the method: as §2
# T2 sequence (P10632 whole entry): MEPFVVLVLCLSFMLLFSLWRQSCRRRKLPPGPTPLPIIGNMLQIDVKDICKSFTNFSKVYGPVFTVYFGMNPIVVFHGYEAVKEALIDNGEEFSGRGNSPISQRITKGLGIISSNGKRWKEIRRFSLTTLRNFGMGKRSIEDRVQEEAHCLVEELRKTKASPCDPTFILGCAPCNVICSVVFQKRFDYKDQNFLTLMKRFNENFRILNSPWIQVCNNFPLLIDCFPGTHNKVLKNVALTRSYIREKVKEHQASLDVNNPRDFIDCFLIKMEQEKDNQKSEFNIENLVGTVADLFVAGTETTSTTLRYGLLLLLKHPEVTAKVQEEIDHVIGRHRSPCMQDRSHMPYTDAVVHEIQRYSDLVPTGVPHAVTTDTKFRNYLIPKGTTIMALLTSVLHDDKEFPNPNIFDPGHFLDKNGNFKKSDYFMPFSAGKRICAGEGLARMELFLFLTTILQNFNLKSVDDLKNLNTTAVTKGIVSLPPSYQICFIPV
# [20] = Drug metabolism in C57BL/6J mouse plasma assessed as (E)-2-(5-hydroxy-4-methylpent-3-en-1-yl)-2-methyl-7-pentyl-2H-chromen-5-ol metabolite formation at 20 mg/kg, ip measured after 0.5 hrs by LC/MS/MS analysis; type: ADME, organism-based; settings: in vivo; summary of the method: as §3
# [21] = biological target: Cannabinoid receptor 2 (Homo sapiens, UniProt P34972); assay: Binding affinity to CBR2 (unknown origin)
# Sequence of Cannabinoid receptor 2 (P34972 whole entry): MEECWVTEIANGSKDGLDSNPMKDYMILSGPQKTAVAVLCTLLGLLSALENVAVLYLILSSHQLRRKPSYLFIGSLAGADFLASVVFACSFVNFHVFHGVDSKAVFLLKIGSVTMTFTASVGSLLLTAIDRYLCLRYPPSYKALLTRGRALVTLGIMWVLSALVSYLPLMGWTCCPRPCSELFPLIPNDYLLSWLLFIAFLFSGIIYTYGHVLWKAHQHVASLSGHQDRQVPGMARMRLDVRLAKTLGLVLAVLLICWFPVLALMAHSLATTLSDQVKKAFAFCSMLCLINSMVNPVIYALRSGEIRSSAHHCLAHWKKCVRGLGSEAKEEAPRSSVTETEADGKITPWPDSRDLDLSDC
# [22] = biological target: T1, Cytochrome P450 2J2; assay: Binding affinity to CYP2J2 (unknown origin) assessed as fold increase in apparent dissociation constant by spectroscopic titration analysis in presence of cytochrome P450 reductase; type: ADME; summary of the method: as §2
# [23] = Drug metabolism in C57BL/6J mouse plasma assessed as 5-(5-hydroxy-2-methyl-7-pentyl-2H-chromen-2-yl)-2-methylpentane-2,3-diol metabolite formation at 20 mg/kg, iv administered via tail vein measured after 0.5 to 2 hrs by LC/MS/MS analysis; type: ADME, organism-based; settings: in vivo, time 0.5-2 hrs; summary of the method: as §3
# [24] = Drug metabolism in C57BL/6J mouse plasma assessed as (E)-2-(5-hydroxy-4-methylpent-3-en-1-yl)-2-methyl-7-pentyl-2H-chromen-5-ol metabolite formation at 20 mg/kg, iv administered via tail vein measured after 0.5 hrs by LC/MS/MS analysis; type: ADME, organism-based; settings: in vivo; summary of the method: as §3
# [25] = Drug metabolism in C57BL/6J mouse plasma assessed as 2-(2-(3,3-dimethyloxiran-2-yl)ethyl)-2-methyl-7-pentyl-2H-chromen-5-ol metabolite formation at 20 mg/kg, ip measured after 0.5 to 2 hrs by LC/MS/MS analysis; type: ADME, organism-based; settings: in vivo, time 0.5-2 hrs; summary of the method: as §3
# [26] = biological target: T2, Cytochrome P450 2C8; assay: Drug metabolism assessed as ratio of CYP2C8 (unknown origin) mediated (E)-2-(5-hydroxy-4-methylpent-3-en-1-yl)-2-methyl-7-pentyl-2H-chromen-5-ol formation to 2-(2-(3,3-dimethyloxiran-2-yl)ethyl)-2-methyl-7-pentyl-2H-chromen-5-ol formation; type: ADME; summary of the method: as §4
structure (smiles),measurement,setting,value
CCCCC(O)c1cc(O)c2c(c1)OC(C)(CCC=C(C)C)C=C2 (stereo not drawn),Activity,[1],Non-Toxic
same,Activity,[2],Active
same,Activity,[3],Dose-Dependent Effect
same,Activity,[4],Dose-Dependent Effect
CCCCCc1cc(O)c2c(c1)OC(C)(CC/C=C(\C)CO)C=C2 (stereo not drawn),Activity,[1],Non-Toxic
same,Activity,[5],inactive
same,Activity,[6],inactive
same,Activity,[7],inactive
CCCCCc1cc(O)c2c(c1)OC(C)(CCC(O)C(C)(C)O)C=C2 (stereo not drawn),Activity,[1],Non-Toxic
same,Activity,[2],Active
same,Activity,[3],Dose-Dependent Effect
same,Activity,[8],Dose-Dependent Effect
same,Activity,[4],Dose-Dependent Effect
C=C(C)C(O)CCC1(C)C=Cc2c(O)cc(CCCCC)cc2O1 (stereo not drawn),Activity,[1],Non-Toxic
same,Activity,[2],Active
same,Activity,[3],Dose-Dependent Effect
same,Activity,[8],Dose-Dependent Effect
CCCCCc1cc(O)c2c(c1)OC(C)(CCC1OC1(C)C)C=C2 (stereo not drawn),Activity,[1],Non-Toxic
same,Activity,[2],Active
CCCCCc1cc(O)c2c(c1)OC(C)(CCC=C(C)C)C=C2 (stereo not drawn) [CANNABICHROMENE],fold change (FC),[9],3
same,Activity,[1],Non-Toxic
same,Drug metabolism,[10],Metabolite_Detected
same,Drug metabolism,[11],Metabolite_Detected
same,Drug metabolism,[12],Metabolite_Notdetected
same,Drug metabolism,[13],Metabolite_Detected
same,Drug metabolism,[14],Metabolite_Detected
same,Ratio,[15],~ 50
same,Drug metabolism,[16],Metabolite_Notdetected
same,Ki,[17],~713 nM
same,fold change (FC),[18],5
same,fold change (FC),[19],5
same,Drug metabolism,[20],Metabolite_Detected
same,Ki,[21],~100 nM
same,fold change (FC),[22],3
same,Drug metabolism,[23],Metabolite_Detected
same,Drug metabolism,[24],Metabolite_Detected
same,Drug metabolism,[25],Metabolite_Detected
same,Ratio,[26],~ 5
